{"source": "ChEMBL document CHEMBL1125819", "about": "“Novel benzamides as selective and potent gastrokinetic agents. 2. Synthesis and structure-activity relationships of 4-amino-5-chloro-2-ethoxy-N-[[4-(4-fluorobenzyl)-2- morpholinyl]methyl] benzamide citrate (AS-4370) and related compounds” (J Med Chem, 1991)", "data": [{"tested_on": "Mus musculus", "assay": "Toxicity tested in mouse and expressed as number of dead mouse / number of mouse used after a dose of 1.0 g/kg perorally; + slight toxicity", "format": "organism-based", "details": "in vivo, po, 1000 mg/kg", "how_it_was_run": "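Male ddY mice (18–25 g), groups of 10, given test compound dissolved or suspended in 0.5% tragacanth solution at a single oral dose of 1.0 g/kg. Mortality observed over 7 days after dosing and scored as dead/used per group; + corresponds to 0–2/10 dead.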", "values": [{"smiles": "CCOc1cc(N)c(Cl)cc1C(=O)NCC1CN(Cc2ccc(C#N)cc2)CCO1", "note": "(stereo not given)", "Acute toxicity": "slight toxicity"}, {"smiles": "COc1cc(N)c(Cl)cc1C(=O)NCC1CN(Cc2ccccc2C#N)CCO1", "note": "(stereo not given)", "Acute toxicity": "slight toxicity"}, {"smiles": "CCOc1cc(N)c(Cl)cc1C(=O)NCC1CN(Cc2ccccc2Cl)CCO1", "note": "(stereo not given)", "Acute toxicity": "slight toxicity"}, {"smiles": "COc1cc(N)c(Cl)cc1C(=O)NCC1CN(Cc2c(F)c(F)c(F)c(F)c2F)CCO1", "note": "(stereo not given)", "Acute toxicity": "slight toxicity"}]}, {"tested_on": "Rattus norvegicus", "assay": "Gastric emptying of phenol red semisolid meal in rats at dose of 2.0 mg/kg, administered perorally.", "format": "functional", "details": "route oral", "units": {"GE": "%"}, "values": [{"smiles": "COc1cc(N)c(Cl)cc1C(=O)NCC1CN(C(C)c2ccc(F)cc2)CCO1", "note": "(stereo not given)", "GE": 13}, {"smiles": "COc1cc(N)c(Cl)cc1C(=O)NCC1CN(Cc2ccc(F)cc2)CCO1", "note": "(stereo not given)", "GE": 38}, {"smiles": "COc1cc(N)c(Cl)cc1C(=O)NCC1CN(Cc2ccccc2F)CCO1", "note": "(stereo not given)", "GE": 28}, {"smiles": "COc1cc(N)c(Cl)cc1C(=O)NCC1CN(Cc2c(C)cc(C)cc2C)CCO1", "note": "(stereo not given)", "GE": 5}, {"smiles": "CCOc1cc(N)c(Cl)cc1C(=O)NCC1C[N+](C)(Cc2ccccc2Cl)CCO1.[I-]", "note": "(stereo not given)", "GE": 34}, {"smiles": "COc1cc(N)c(Cl)cc1C(=O)NCC1CN(CCc2ccccc2)CCO1", "note": "(stereo not given)", "GE": 29}, {"smiles": "CCOc1cc(N)c(Cl)cc1C(=O)NCC1CN(Cc2cccc(F)c2)CCO1", "note": "(stereo not given)", "GE": 54}, {"smiles": "CCOc1cc(N)c(Cl)cc1C(=O)NCC1CN(Cc2ccc(C#N)cc2)CCO1", "note": "(stereo not given)", "GE": 46}, {"smiles": "COc1cc(N)c(Cl)cc1C(=O)NCC1CN(Cc2ccccc2C#N)CCO1", "note": "(stereo not given)", "GE": 43}, {"smiles": "CCOc1cc(N)c(Cl)cc1C(=O)NCC1CN(Cc2cc(F)cc(F)c2)CCO1", "note": "(stereo not given)", "GE": 52}, {"smiles": "CCOc1cc(N)c(Cl)cc1C(=O)NCC1CN(Cc2ccccc2C#N)CCO1", "note": "(stereo not given)", "GE": 29}, {"smiles": "CCOc1cc(N)c(Cl)cc1C(=O)NCC1CN(C(C)c2ccc(Cl)cc2)CCO1", "note": "(stereo not given)", "GE": 33}, {"smiles": "CCOc1cc(N)c(Cl)cc1C(=O)NCC1CN(Cc2ccc(C(=O)O)cc2)CCO1", "note": "(stereo not given)", "GE": 13}, {"smiles": "COc1cc(N)c(Cl)cc1C(=O)NCC1CN(Cc2ccc(N)cc2)CCO1", "note": "(stereo not given)", "GE": 17}, {"smiles": "COc1cccc(CN2CCOC(CNC(=O)c3cc(Cl)c(N)cc3OC)C2)c1", "note": "(stereo not given)", "GE": 10}, {"smiles": "COc1cc(N)c(Cl)cc1C(=O)NCC1CN(Cc2ccc(Cl)c(Cl)c2)CCO1", "note": "(stereo not given)", "GE": 16}, {"smiles": "CCOc1cc(N)c(Cl)cc1C(=O)NCC1CN(Cc2ccccc2Cl)CCO1", "note": "(stereo not given)", "GE": 51}, {"smiles": "COc1cc(N)c(Cl)cc1C(=O)NCC1CN(C(c2ccccc2)c2ccccc2)CCO1", "note": "(stereo not given)", "GE": 15}, {"smiles": "CCOc1cc(NC=O)c(Cl)cc1C(=O)NCC1CN(Cc2ccc(F)cc2)CCO1", "note": "(stereo not given)", "GE": 33}, {"smiles": "COc1cc(N)c(Cl)cc1C(=O)NCC1CN(Cc2c(F)c(F)c(F)c(F)c2F)CCO1", "note": "(stereo not given)", "GE": 39}, {"smiles": "CCOc1cc(N)c(Cl)cc1C(=O)NCC1CN(Cc2ccc(Cl)cc2[N+](=O)[O-])CCO1", "note": "(stereo not given)", "GE": 47}, {"smiles": "CCOc1cc(N)c(Cl)cc1C(=O)NCC1CN(Cc2cccc(C#N)c2)CCO1", "note": "(stereo not given)", "GE": 33}, {"smiles": "CCOc1cc(N)c(Cl)cc1C(=O)NCC1CN(CCCc2ccccc2)CCO1", "note": "(stereo not given)", "GE": 18}, {"smiles": "COc1cc(N)c(Cl)cc1C(=O)NCC1CN(Cc2ccc(C(F)(F)F)cc2)CCO1", "note": "(stereo not given)", "GE": 23}, {"smiles": "CCOc1cc(N)c(Cl)cc1C(=O)NCC1CN(Cc2ccc(C(=O)OC)cc2)CCO1", "note": "(stereo not given)", "GE": 52}, {"smiles": "CCOc1cc(N)c(Cl)cc1C(=O)NCC1CN(Cc2c(F)c(F)c(F)c(F)c2F)CCO1", "note": "(stereo not given)", "GE": 23}, {"smiles": "CCOc1cc(N)c(Cl)cc1C(=O)NCC1C[N+]([O-])(Cc2ccccc2Cl)CCO1", "note": "(stereo not given)", "GE": 52}, {"smiles": "COc1cc(N)c(Cl)cc1C(=O)NCC1CN(Cc2ccc([N+](=O)[O-])cc2)CCO1", "note": "(stereo not given)", "GE": 22}, {"smiles": "COc1cc(N)c(Cl)cc1C(=O)NCC1CN(Cc2cccc(F)c2)CCO1", "note": "(stereo not given)", "GE": 30}, {"smiles": "CCOc1cc(N)c(Cl)cc1C(=O)NCC1CN(Cc2ccc(F)c(F)c2)CCO1", "note": "(stereo not given)", "GE": 46}, {"smiles": "COc1cc(N)c(Cl)cc1C(=O)NCC1CN(Cc2ccc(C(=O)O)cc2)CCO1", "note": "(stereo not given)", "GE": 18}, {"smiles": "COc1ccc(CN2CCOC(CNC(=O)c3cc(Cl)c(N)cc3OC)C2)cc1", "note": "(stereo not given)", "GE": 10}, {"smiles": "COc1cc(N)c(Cl)cc1C(=O)NCC1CN(Cc2ccc(Br)cc2)CCO1", "note": "(stereo not given)", "GE": 15}, {"smiles": "CCOc1cc(N)c(Cl)cc1C(=O)NCC1CN(Cc2ccccc2F)CCO1", "note": "(stereo not given)", "GE": 60}, {"smiles": "CCOc1cc(N)c(Cl)cc1C(=O)NCC1CN(CCCCc2ccccc2)CCO1", "note": "(stereo not given)", "GE": 47}, {"smiles": "COc1cc(N)c(Cl)cc1C(=O)NCC1CN(Cc2ccc(C)cc2)CCO1", "note": "(stereo not given)", "GE": 11}]}]}
